Source: PubChem BioAssay (Columbia University Molecular Screening Center)
INS promoter act: TRM-6 insulin promoter activation. TRM-6 cells (human fetal islet line), insulin promoter eGFP reporter, imaging; plate-scaled: unstimulated 0, stimulated control 100. activation, % at 2 µM. 130,000 tested, 0.81% active. AID 1296;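 active means activation at 2 µM above a set limit, confirmed on inspection of the cell images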;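 further: share of cells whose green reporter signal exceeds an intensity cutoff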
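Assay system: TRM-6 insulin promoter–eGFP reporter cells / Input: 1,000 cells per well / Medium: Low-glucose (5.5 mM) medium with tamoxifen / Also added: tamoxifen inducer, 0.75 µM, in seeding medium / Timing: overnight tamoxifen, then two-day compound incubation at 37 °C / Signal: automated fluorescence imaging of paraformaldehyde-fixed, Hoechst-counterstained cells, green channel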
Hits are given with their value; – = inactive. The sample as a whole holds a higher share of hits than the screen did.

SMILES	INS promoter act
COc1ccc2oc3ccc(OC)cc3c(=O)c2c1	145
CC1(C)CC(=O)C(C=N)=C(O)C1	–
CCN1/C(=C/C(C)=C/c2sc3ccccc3[n+]2CC)Sc2ccccc21	640.7
CCOC(=O)Cc1csc(NC(=O)/C=C/c2cccc(Br)c2)n1	–
COc1cccc(-c2csc3nc[nH]c(=O)c23)c1	–
O=C(CCc1nc(-c2ccccc2)no1)Nc1cc(C(F)(F)F)ccc1Cl	–
CNS(=O)(=O)c1ccc(Oc2ccc(S(=O)(=O)NC)cc2)cc1	–
COc1ccccc1/C=C/C(=O)NC(=S)N(C)C1CCCCC1	–
CCOc1ccccc1C(=O)N1c2ccccc2Sc2ccccc21	100
COc1ccc2occ(NC(C)=O)c2c1	–
CCOC(=O)c1ccccc1NC(=O)N[C@@H](C)C(=O)OC	–
CCCCCn1c(=O)[nH]c2cc(C(=O)N3CCN(CC)CC3)ccc2c1=O	–
Cc1cccc(-c2nc(CS(=O)CC(=O)NCC3CCCO3)c(C)o2)c1 (stereo unspecified)	–
COc1ccccc1NC(=O)CCc1nc(-c2ccccc2F)no1	305.3
CCOC(=O)N1CCN(C(=O)CSc2ccc(-c3ccccc3)nn2)CC1	–
COc1ccccc1Oc1coc2c(CN3CCN(C)CC3)c(O)ccc2c1=O	–
Cc1cc(OCCCn2ccnc2)cc(C)c1Cl	–
Cc1nnc(NC(=O)CSc2ncn(-c3ccccc3)n2)s1	–
O=c1oc2cc(O)ccc2cc1-c1nc2c(s1)CCc1ccccc1-2	733.3
Cc1cccnc1NC(=O)c1ccccc1-c1ccccc1C(=O)Nc1ncccc1C	–
Cc1cc(N2CCN(S(=O)(=O)Cc3ccccc3)CC2)n2ncnc2n1	–
COCCNC(=O)CCCC(=O)NCCOC	–
Cc1cccc(C(=O)NC2CCN(S(=O)(=O)c3ccccc3)CC2)c1	–
COc1cc2c(cc1OC)-c1cc(OCCN3CCOCC3)nc(=O)n1CC2	–
Cc1cc(/C=C2/C(=O)N(C)C(=S)N2C)ccc1N1CCCC1	376
SMILES	INS promoter act
NC(=O)C1(N2CCCCC2)CCN(CC(=O)Nc2ccccc2-c2ccccc2)CC1	–
CCOC(=O)C1CCCN(S(=O)(=O)c2cccs2)C1 (stereo unspecified)	462.5
COC(=O)c1c(-c2ccncc2)csc1NC(=O)c1ccoc1C	–
O=C(O)c1cc2cc(F)ccc2[nH]1	–
CS(=O)(=O)N(CC(=O)Nc1cc(Cl)ccc1Cl)c1ccccc1	–
CSc1nc(-c2ccccc2)ccc1C(N)=O	–
CC1=CC(C)(C)N2C(=O)C3(N=C(N)NC(Nc4ccccc4)=N3)c3cc(C)cc1c32 (stereo unspecified)	481
CCN(CCNC(=O)C1CCC(=O)N1Cc1ccc(C)cc1)c1ccccc1 (stereo unspecified)	–
O=C(Nc1ccc(Cl)cn1)C1COc2ccccc2O1 (stereo unspecified)	–
COc1ccc(-c2noc(CCN3C(=O)c4ccccc4C3=O)n2)cc1OC	–
Cc1nc2scc(-c3ccc(C(C)(C)C)cc3)c2c(=O)n1N	–
CCOC(=O)N1CCN(C2OC(=O)c3ccccc32)CC1 (stereo unspecified)	459
CCC(C)(C)NC(=O)C(c1ccc(C)cc1)N(Cc1cccnc1)C(=O)c1csnn1 (stereo unspecified)	–
Clc1ccc(-n2ncc3c(NCC4CCCO4)ncnc32)cc1 (stereo unspecified)	–
CCOc1ccc(CN(C)C(=O)c2cccnc2SC)cc1OC	–
O=C(O)CC(NC(=O)C12CC3CC(CC(C3)C1)C2)c1cccc([N+](=O)[O-])c1 (stereo unspecified)	–
C/C=C(\C)CN1CCc2cc(OC)c(OC)cc2C1	–
COc1ccc(CCN(C)C(=O)CNC(=O)c2ccccc2F)cc1OC	–
Cc1c(O)ccc(C(=O)CN2C(=O)c3ccccc3C2=O)c1O	–
Cn1c(=O)c2c(nc(CN3CCN(Cc4ccccc4)CC3)n2Cc2ccccc2)n(C)c1=O	–
COC(=O)C(C(=O)OC)c1ccccc1[N+](=O)[O-]	–
CCC(C)(C(=O)NC1CCCCC1)N(C(=O)CNC(C)=O)c1c(C)n(C)n(-c2ccccc2)c1=O (stereo unspecified)	–
COC(=O)CCc1nc2ccccc2[nH]c1=O	–
CCOC(=O)c1sc(N(Cc2ccccc2)C(=O)COC(=O)c2ccc(O)cc2)nc1C	–
CCOC(=O)Cn1nc(/C=C/c2ccc(C(C)C)cc2)ccc1=O	–
SMILES	INS promoter act
CCN(CCCNC(=O)C1CCC(=O)N1Cc1ccccc1Cl)c1cccc(C)c1 (stereo unspecified)	91.7
Cc1ccc(N=Nc2c(N)nn3c(C)cc(C)nc23)cc1	–
COC(=O)c1ccc(C2OCC(C)(C)CO2)cc1	–
COc1cccc(C(=O)NC(=S)Nc2ccc(N(C)C)cc2)c1	–
CN1/C(=N\O)c2cccc3cccc1c23	–
CCOC(=O)N1CCN(C(=O)CSc2ncccn2)CC1	186
Cc1cc(/C=C2/SC(=S)N(c3ccc([N+](=O)[O-])cc3)C2=O)c(C)n1-c1cccnc1	–
CN(CCc1ccccn1)C(=S)NC(=O)c1ccco1	–
CN(C)c1ccc(CNn2cnnc2SCc2ccccc2F)cc1	–
O=c1cc(CSc2nnc(-c3ccco3)o2)c2ccccc2[nH]1	–
N#CC(=C1CCCC1)c1nc(-c2ccccc2)cs1	–
CCN(CC)S(=O)(=O)c1ccc2[nH]c(=O)cc(C(=O)Nc3ccc(C)cc3)c2c1	–
O=C(NCCC1=CCCCC1)c1cnc2n(c1=O)CCS2	–
Cc1ccccc1N1CCN(C(=O)CN2C(=O)c3ccccc3C2=O)CC1	–
CN(C)S(=O)(=O)c1cc(NC(=O)COC(=O)Cc2ccc(Br)cc2)ccc1Cl	–
CC1=C(C)CC(C(=O)NNC(=O)c2cccc(Cl)c2)C(C(=O)O)C1 (stereo unspecified)	–
COc1cc(Br)c(CCNC(=O)c2ccco2)cc1OC	–
CC(C)(C)c1ccc(/C=C/C(=O)N2CCCCC2)cc1	335
COc1ccc2c(=O)c(N3C(=O)c4ccccc4C3=O)coc2c1	–
COc1ccc(-n2cnnc2SCC(=O)Nc2cc(C(C)(C)C)nn2-c2ccccc2)cc1	–
N#C/C(=C\c1ccc([N+](=O)[O-])o1)C(=O)Nc1ccc(F)cc1	400
COCc1nnc(SCC(=O)NC(C)c2ccccc2)n1-c1ccccc1 (stereo unspecified)	–
O=C(NCc1ccccc1)c1ccc(S(=O)(=O)C(F)F)cc1	–
O=C(CCN1C(=O)C2C3C=CC(C3)C2C1=O)N1CCN(c2ccccc2Cl)CC1 (stereo unspecified)	–
Nc1nc2c(c(=O)[nH]1)C(c1cccc3ccccc13)C1=C(N2)c2ccccc2C1=O (stereo unspecified)	–
SMILES	INS promoter act
O=C(Nc1ccsc1C(=O)N1CCCC1)c1ccccc1	–
CCOC(=O)C(CC)Sc1nnc2n1C(C)(C)Cc1ccccc1-2 (stereo unspecified)	–
CC(C)CN=C(NS(=O)(=O)c1ccccc1)C(Cl)(Cl)Cl	–
CCOC(=O)/C(C#N)=C\c1ccc(CC)s1	–
Cc1c(N2C(=O)C(C)SC23C(=O)Nc2ccccc23)c(=O)n(-c2ccccc2)n1C (stereo unspecified)	–
N#Cc1cccc(NC(=O)CSc2ccc3c4c(cccc24)C(=O)c2ccccc2-3)c1	233.3
CC(C)(C)c1ccc(/C=N/NC(=S)NC2CCCCC2)cc1	421
Cc1nn(-c2ccccc2)c(Cl)c1/C=C(\CC(=O)O)c1nc2ccccc2s1	–
Cc1ccc(-c2cnc(SCC(=O)N3CCCc4ccccc43)n2C)cc1	–
O=C(CCc1ccc(S(=O)(=O)NCCc2ccccc2)cc1)N1CCN(Cc2ccc3c(c2)OCO3)CC1	–
CC(NC(=O)C(Cc1ccccc1)NC(=O)c1ccccc1)C(=O)O (stereo unspecified)	–
